In the library only some 1.3% were active in any assay of this set; here they are far more common.
Efa HMGR inh: inhibitors of class II HMG-CoA reductase from Enterococcus faecalis. inhibition, % at 10 µM. 0.41% of 190,000 active. purified E. faecalis HMGR, NADPH absorbance 340 nm kinetic. AID 1066;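 active = inhibition above a set limit, the median over all tested compounds plus 3 SD, cut at about 9.5% in these data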;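 also: enzyme runs in reverse so mevalonate oxidation gives rising NADPH absorbance; 0% = complete reaction with DMSO and 100% = background rate lacking mevalonate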
sdo1 growth: restores growth of sdo1-depleted yeast | S. cerevisiae sdo1-depleted JHY4D growth rescue, OD600 30 h; hits give high values; pdr5 snq2 efflux-pump mutant strain | 0.21% of 140,000 active | z-score at 10 µM;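 active = z-score above 3 at both the 24 hr and the 30 hr optical density reads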;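 also: z-score against mean and SD of all compound wells on the same plate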
BB579 growth dn: yeast BB579 growth reduction in restrictive medium; S. cerevisiae BB579 growth, OD615, 48 h; inhibition, % at 10 µM; 0.51% of 140,000 active;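 active = inhibition above a set limit, 3 SD over the mean compound inhibition, cut at about 44% in these data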
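Detection: OD615 turbidity measurement; Material: Saccharomyces cerevisiae DeaD strain BB579, replicative lifespan model yeast; Timing: 48 h exposure, 30 °C; Doses: single 10 µM dose; Medium: CSMM-D restrictive synthetic medium containing dextrose (glucose); Controls: amphotericin B at 10 µg/mL as positive control.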
Yeast lifespan up: yeast lifespan extension | 0.68% of 130,000 active | inhibition of the nicotinamide effect, % at 10 µM | S. cerevisiae growth with nicotinamide, OD615; deaD strain in restrictive glucose medium;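 active = inhibition above a set limit, placed 3 SD over the median of all compounds, cut at about 26% in these data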;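 also: 0% = nicotinamide-treated wells and 100% = cells grown without nicotinamide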
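assay system = DeaD-strain S. cerevisiae | buffer or medium = restrictive glucose medium | reagent = 1.5 mM nicotinamide | compound = 10 µM single point, 0.25% DMSO | incubation = 48 h compound exposure at 30 °C, humidified | signal = OD615 measurement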
* = called active by the depositor; / = no result shown; [ ] = remark or other dose.

SMILES	Efa HMGR inh	sdo1 growth	BB579 growth dn	Yeast lifespan up
O=C(O)/C(=C\c1cccs1)c1ccccc1	12*	/	/	/
CCOC(=O)c1[nH]c2ccc(OCC)cc2c1NC(=O)CN1CCC2(CC1)OCCO2	-5.4	-0.19	-65.2	57.0*
CC(C)(C)C1CCc2[nH]nc(C(=O)O)c2C1 (centres undefined)	-5.5	0.42	-32.9	62.0*
CN(O)/C=c1/ccc2c(n1)C(=O)C=CC=2	-3.5	0.06	97.4*	-10.8
CCCCC(=O)N(Cc1ccc2c(c1)OCO2)Cc1nc2ccccc2c(=O)[nH]1	3.9	/	/	/
Cc1ccc(S(=O)(=O)/N=C2/C=C(Sc3ncn[nH]3)C(=O)c3ccccc32)c(C)c1	13.2*	-1.07	-35.4	3.8
CCc1cccc(C)c1NC(=S)NCCc1c(C)[nH]c2ccc(C)cc12	-0.4	-1.75	45.1*	2.2
COc1ccc(C2CC(c3ccccc3)=NN2C(=O)CN2CCN(Cc3ccccc3)CC2)cc1 (centres undefined)	3.2	/	/	/
CN1CCN(c2ccc(Cl)cc2NC(=O)/C=C/c2ccc(F)cc2)CC1	-6.5	/	/	/
O=C(N/N=C/c1cccnc1)C1CC1(c1ccccc1)c1ccccc1 (centres undefined)	-2.7	/	/	/
Cc1ccc(NC(=O)CCc2ccc(S(=O)(=O)N3CCOCC3)cc2)c(C)c1	14.9*	-0.35	20.7	-4.4
C=CCNC(=O)COC(=O)c1ccc(Sc2nncn2C)c([N+](=O)[O-])c1	1.1	/	/	/
Cc1ccc(N2CCCn3c2cc(C)c(C#N)c3=O)cc1C	9.8*	-0.71	-9.8	/
N#C/C(=C\c1ccc(Sc2ccccc2)o1)c1nc2ccccc2[nH]1	-0.6	-0.09	-69.0	2.1
O=C(Oc1cccc2cccnc12)c1ccco1	1.2	-0.14	-11.5	/
COC(=O)c1cc(=O)n(-c2ccccc2)c(=Nc2ccccc2)s1	3.2	-1.78	-32.0	32.9*
CC(C)=CCN1CCN(Cc2cc(C(C)C)n[nH]2)CC1CCO (centres undefined)	3.4	/	/	/
O=Nc1c(O)n(Cc2cccc(C(F)(F)F)c2)c2ccccc12	-1.2	/	/	/
C/C(CCN1CCCCc2nc(C)c(C)cc21)=N\O[C@H](C)c1cn([C@H](CO)Cc2ccccc2)nn1	11.6*	-0.14	-21.8	-1.1
C/C(=N\NC(=O)c1ccccn1)c1ccc(C(=O)O)s1	-10.2	/	/	/
COc1ccc(NS(=O)(=O)c2cccc(-c3n[nH]c(=S)n3Cc3ccccc3)c2)cc1	-2.8	/	/	/
Cc1ccc(NC(=S)N(Cc2ccc(Br)cc2)Cc2ccc(C(=O)O)cc2)cc1C	-0.5	/	/	/
CC(=O)OC(C(=O)NC1CCCCC1)c1ccc(Cl)c(Cl)c1 (centres undefined)	-10.8	/	/	/
COC(=O)/C(=C/c1c[nH]c2ccccc12)[N+](=O)[O-]	-4.8	0.01	-31.7	26.2*
COc1ccc([C@H]2[C@H](C(=O)OC(C)(C)C)N3N=Cc4ccccc4C3C23C(=O)c2ccccc2C3=O)c(OC)c1 (some centres undefined)	-1.9	-0.31	-12.0	6.5
SMILES	Efa HMGR inh	sdo1 growth	BB579 growth dn	Yeast lifespan up
Cc1ccc(-c2ccc(/C=C3\C(=O)ON=C3c3ccccc3)o2)c([N+](=O)[O-])c1	1.5	-2.23	-20.8	71.0*
CCN(Cc1ccccc1)C(=O)COC(=O)Cn1cnc2ccccc21	-3.8	/	/	/
COc1ccc(NC(=O)c2cccnc2Cl)c(S(=O)(=O)N2CCOCC2)c1	-3.1	0.18	-60.8	-3.8
Cc1ccc(NC(=O)CSc2nnc(-c3cccnc3)n2CCN2CCCCC2)cc1	0.6	0.45	-27.7	5.4
CC[C@H](C)[C@H](NC(N)=O)C(=O)NCCc1ccc(OC)c(OC)c1	-9.2	/	/	/
COc1cccc2sc(Nc3nc(-c4ccccn4)cs3)nc12	2.0	-2.37	87.9*	-3.8
C/C(=N\NC(=O)c1ccccc1[N+](=O)[O-])c1c(O)cc(C)oc1=O	-4.0	-0.55	-9.1	33.3*
Cc1ccc2nc(/C(C#N)=C\c3ccc([N+](=O)[O-])o3)[nH]c2c1	-8.8	-2.19	99.1*	-21.9
O=[N+]([O-])c1ccccc1OCCOCCOc1cccc2cccnc12	11.7*	0.05	-26.0	0.2
Cc1ccc2[nH]c3c(c2c1)CCN1C(=O)OC(C)(C)C31C (centres undefined)	0.5	/	/	/
COc1ccccc1N1CCN(C(=O)C2CCC(Cn3c(=S)[nH]c4ccccc4c3=O)CC2)CC1 (centres undefined)	-2.1	-1.01	-44.2	-13.9
COc1c(Cl)cc(Cl)cc1/C=C/C(=O)c1ccc(NC(=O)c2cccs2)cc1	-2.7	-1.37	-11.9	0.2
Cc1c(-n2c(SCC(N)=O)nc3ccccc3c2=O)c(=O)n(-c2ccccc2)n1C	-1.1	/	/	/
O=C1c2ccccc2N2C(=O)c3ccccc3C2N1O (centres undefined)	0.1	-0.01	-32.7	38.5*
O=C(Cn1ccc(C(F)(F)F)n1)N/N=C/c1ccc(N2CCOCC2)cc1	-11.1	/	/	/
Cc1cc(N2CC(C)OC(C)C2)nc2ccccc12 (centres undefined)	0.4	/	/	/
O=C(O)C1C2CCC(O2)C1C(=O)NCc1ccc(Cl)cc1 (centres undefined)	-2.6	0.81	16.9	2.7
CC(C)(C)n1cc(S(=O)(=O)c2ccccc2)[nH]c1=O	-1.1	/	/	/
COc1ccc(OC)c(C(=O)c2ccc(C(=O)Nc3cccc4ccccc34)cc2)c1	-4.1	-0.31	5.3	-0.5
O=C(CC1S/C(=N/N=C/c2c[nH]c3ccc(OCc4ccccc4)cc23)NC1=O)Nc1ccccc1 (centres undefined)	-7.4	-0.13	-22.4	-0.2
O=C(Nc1nc(-c2ccccn2)cs1)c1ccc(Br)s1	0.1	-2.21	99.1*	-29.4
COC(=O)C1Cc2ccccc2CN1C(=O)CCl (centres undefined)	-1.3	/	/	/
CCn1c(=O)c2ccccc2n2c(SCC(=O)N3CCCc4ccccc43)nnc12	-6.0	-0.19[8.4 µM]	-40.4	38.9*
c1cncc(-c2nnc(-c3cccnc3)nn2)c1	4.3	-0.48	53.1*	4.6
COc1ccc(C2C(C(C)=O)=C(Nc3ccccc3)CC(C)(O)C2C(C)=O)cc1OC (centres undefined)	13.6*	-0.15	0.2	/
SMILES	Efa HMGR inh	sdo1 growth	BB579 growth dn	Yeast lifespan up
COC(=O)Cc1ccc(NC(=S)Nc2ccc(N3CCOCC3)cc2)cc1	-0.5	/	/	/
O=C(CCSCCc1ccccn1)Nc1c(F)c(F)c(F)c(F)c1F	-1.1	0.79	-26.5	27.2*
CC(=O)Oc1ccc2c(C)cc(=O)oc2c1	-4.5	0.57	-0.2	-9.3
CCC1Oc2ccccc2N(CC(=O)NCc2ccco2)C1=O (centres undefined)	41.2*	/	/	/
CCCCn1c(SCC(=O)Nc2nnc(C)s2)nnc1-c1ccncc1	0.3	/	/	/
NNC(=O)c1cccc(COc2ccc(Br)cc2)c1	2.4	-1.54	78.5*	-7.9
O=C(CCNc1n[nH]c(=O)[nH]c1=O)N/N=C/c1ccc(C(F)(F)F)cc1	-4.0	/	/	/
CSCCC(NC(=O)c1ccccc1)C(=O)O (centres undefined)	-1.4	/	/	/
NS(=O)(=O)c1ccc(Cc2ncc(C(F)(F)F)cc2Cl)s1	1.8	1.49	-30.8	1.3
Cc1ccc(OCC(=O)N/N=C2\CCOc3c(C)cccc32)cc1	-2.8	-1.33	-25.2	-10.4
COc1ccc2oc(=Nc3ccc(C(=O)O)cc3)c(C(=O)NCc3ccco3)cc2c1	15.4*	/	/	/

Assay outcomes from PubChem BioAssay.
